88 compounds from PubChem BioAssay AID624467 (The Scripps Research Institute Molecular Screening Center, 2012) can be followed below.

Where “and” joins values, the source holds several entries; their conditions need not be identical. Identical values can stand only once. Screen size: about 360,000 compounds; about 3,600 (1%) were called active. Shown is part of a subset that was picked to be rich in actives. Values without a mark were called inactive.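 The calls were made as follows: active = activation above the mean activation of all test compounds in the run plus 3 SD (cut at about 38% in these data); inactive = the rest.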

Chain of Trace amine-associated receptor 1 (Homo sapiens) (Q96RJ0 whole entry, looked up): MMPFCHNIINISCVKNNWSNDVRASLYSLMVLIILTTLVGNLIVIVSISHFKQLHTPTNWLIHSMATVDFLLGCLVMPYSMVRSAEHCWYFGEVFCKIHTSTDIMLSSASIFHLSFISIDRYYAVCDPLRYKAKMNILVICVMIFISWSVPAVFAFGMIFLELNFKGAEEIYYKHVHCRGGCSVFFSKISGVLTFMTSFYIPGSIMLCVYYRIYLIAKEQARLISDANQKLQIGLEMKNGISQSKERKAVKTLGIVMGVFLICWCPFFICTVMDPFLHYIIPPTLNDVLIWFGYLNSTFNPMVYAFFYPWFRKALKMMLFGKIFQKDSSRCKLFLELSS

The assay concerns the target Trace amine-associated receptor 1 (Homo sapiens) (UniProt Q96RJ0). Put plainly: activators of TAAR1 calcium mobilization – Fluo-8 calcium fluorescence, CHO RD-HGA16 cells, primary screen (AID 624467). The note with it: CHO RD-HGA16 TAAR1, Fluo-8 calcium fluorescence; at 3 µM; stronger effect = higher value; vehicle wells 0%, saturating PEA agonist 100%. The procedure, abridged: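 Repeats: no replicates (n 1) | Material: CHO-derived RD-HGA16 cells with stable Gα16 and human TAAR1 | Technique: Kinetic Fluo-8 calcium fluorescence | Schedule: 17-24 h seeding, 75 min 37 °C dye, 30 min RT | Evaluation: % activation from peak over basal fluorescence ratio, DMSO-to-PEA scaled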
On the technique in general: A change in cytosolic calcium serves as a functional read-out for many receptors and channels.
As for `CCOc1ccc(Cn2c(SCCCCC#N)nc3c2c(=O)n(C)c(=O)n3C)cc1OCC`, the activation is 17.1%.
For `C=CCN1C(=NC(=O)COc2ccccc2)SC2CS(=O)(=O)CC21` (stereo not drawn) the value was 2.44%; for `Cc1ccc(OC(=O)c2cncc(Br)c2)c(C)c1`, 6.31%; for `Cc1ccc(NC(=O)Nc2cc(-c3ccccc3)nn2C)cc1Cl`, 11.2%.
For `CCC(C)NC(=O)/C=C/c1ccc(S(=O)(=O)NCc2ccco2)cc1` (stereo not drawn) the value was 0.26%.
For `CC1CCC2(CC1)NC(=O)N(CC(=O)c1ccc3c(c1)OCO3)C2=O` (stereo not drawn) the value was 1.46%; for `COc1ccc(CC(N)c2csc(NC(=O)Nc3ccc(C(C)C)cc3)n2)cc1` (stereo not drawn), 47.2% (active); for `CCCCn1c(N)c(N(CC(C)C)C(=O)C2CSC3(C)CCC(=O)N23)c(=O)[nH]c1=O` (stereo not drawn), 4.3%.
`CCOC(CNC(=O)C(=O)NCC(c1ccco1)N1CCN(c2ccc(OC)cc2)CC1)OCC` (stereo not drawn): the activation is 3.05%.
To `Cc1cc(C)c(S(=O)(=O)N2CCC(C(=O)OCc3c(C)noc3C)CC2)c(C)c1` belongs 5.51%; to `Cc1ccc(O)c(-c2cc(C(=O)NCc3ccccc3)[nH]n2)c1`, 8.4%.
With `CCc1nn(CCCN2CCN(c3cccc(Cl)c3)CC2)c(=O)n1CCOc1ccccc1`, the activation was 5.08% and 3.96%.
For `O=C(NCCC1=CCCCC1)c1ccc(-n2cncn2)cc1` the value was 1.68%.
On to `CN(C)c1ccc(/C=C2\NC(=S)N(Cc3ccccc3)C2=O)cc1`, for which the activation was 81.4% (active).
For the compound `Cc1ccc(S(=O)(=O)N(CC(=O)N2CCc3ccccc3C2)c2cccc(Cl)c2)cc1`, the activation was 49.8% (active).
To `Fc1ccccc1CNC(=S)Nc1ccc(Cl)cc1` belongs 5.04%.
For the compound `CC1(C)c2[nH]c3ccccc3c2C[C@H]2C(=O)N(N)CC(=O)N21`, the activation was 4.18%.
For `Cc1ccc(C)n1-c1ccncc1`, the activation is 2.15%.
In the case of `Nc1ncnc2c1ncn2C1OC(CO)CC1O` (stereo not drawn), the activation was 1.93%.
To `COc1ccc(NC(=S)N2CCc3cc(OC)c(OC)cc3C2)cc1` belongs 2.44%.
For `Cc1cccc(N2CCN(C(=O)c3cnn4c(C(F)F)cc(-c5ccccc5)nc34)CC2)c1C` the value was -0.23%.
Turning to `N#CNC1=NCN(CCc2ccccc2)CN1`, the activation was 63.9% (active).
Take `COc1ccc(CNCCCn2cnc3c(OCc4ccccc4)ncnc32)cc1`: the activation was 2.67%.
To `CC1(C)CC(=O)C(C=NCCC2=CCCCC2)=C(O)C1` belongs 20.1%; to `CCc1ccccc1S(=O)(=O)Cc1ccc(C(=O)NCCc2ccccc2)o1`, 50.3% (active).
With `Cc1ccc(C)c(-n2nnnc2SCC(=O)c2c(N)n(C)c(=O)n(C)c2=O)c1`, the activation is 2.95%.
As to `Cc1noc(C)c1COC(=O)Cn1c(C)nc2ccccc21`, the activation is 1.89%.
As for `Nc1ncnc2c1ncn2[C@@H]1O[C@H](C(=O)N[C@@H](CCc2ccccc2)C(=O)NCC(=O)N2CCOCC2)[C@@H](O)[C@H]1O`, the activation is 0.02%.
To `CCOC(=O)C1=C(CC)Nc2ccccc2N=C1NC(=O)c1cccc(S(=O)(=O)N2CCCC2)c1` belongs 7.96%; to `CCc1ccc2oc(-c3ccc(N)cc3)nc2c1`, 11.3%; to `NC(c1ccccc1)c1csc(NC(=O)Nc2cccc(C(F)(F)F)c2)n1` (stereo not drawn), 57% (active).
As to `CC(C)C(=O)Nc1ccc2c(c1)oc1ccccc12`, the activation was 6.67%.
Consider `COC(=O)Cc1nnn2c1[C@H](C)[C@H](c1ccccc1Br)OCC2`, for which the activation is 2.69%.
As for `CC1(C(=O)OCC(=O)Nc2ncc(Cl)cc2Cl)CC1(Cl)Cl` (stereo not drawn), the activation was -0.29%.
Consider `Cc1cc2oc(=O)cc(-c3ccccc3)c2c(C)c1-c1ccc(OC(F)(F)F)cc1`, for which the activation is 2.46%.
For `OC[C@H]1O[C@@H](c2nc(-c3nc(-c4ccc(F)cc4)no3)cs2)[C@H](O)[C@@H](O)[C@H]1O`, the activation is 0.88%.
Regarding `CCCCOc1ccc(CSC(=N)N)cc1[N+](=O)[O-]`, the activation was 68.2% (active).
For `Cc1cccc(OCCNC(=S)NC(=O)c2cccnc2)c1` the value was -0.63%.
Take `Cn1c(=O)c(=O)n(C)c2cc(S(=O)(=O)NCCN3CCN(c4ccccc4F)CC3)ccc21`: the activation is -1.59%.
For `Cc1[nH]c2ccccc2c1CC(=O)Nc1ccc(Nc2cccnc2)c(-c2cccc(Cl)c2)c1` the value was 1.11%; for `CN(C(=O)CN(CCO)CC(=O)N(C)C(C)(C)Cc1ccccc1)C(C)(C)Cc1ccccc1`, 125% (active); for `O=C1CC(C(F)(F)C(F)(F)C(F)(F)C(F)(F)F)=Nc2ccccc2N1`, -0.77%.
For `CCCCCCCCCCOC(=O)Cn1c(COc2ccc(C)cc2)[n+](C)c2ccccc21` the value was 74.1% (active); for `Cc1cc(C(F)F)n2nc(C(=O)Nc3ccc(S(=O)(=O)NC45CC6CC(CC(C6)C4)C5)cc3)nc2n1`, 6.82%.
To `CCN1C(=O)N[C@@H]2C[C@H](C(=O)N3CCCC3)[C@H](C)[C@H](c3ccccc3)C[C@@H]21` belongs 0.86%; to `Cc1cc(N2CCN(C(=O)OC(C)(C)C)C[C@H]2C)ccc1N1CCN(Cc2ccccc2)[C@H](C)C1`, 0.58%; to `CCN(CC)P(=O)(Nc1ccc(SC(F)F)cc1)c1ccc(N(C)C)cc1NC(=O)c1ccco1` (stereo not drawn), 1.83%.
As to `CC(C)OC(=O)Cn1nc(C(F)(F)F)c2c1CCCC2`, the activation is 3.22%.
For `Cc1c([N+](=O)[O-])c(N)nn1C` the value was 2.61%.
In the case of `S=C(NN=C1CCN(Cc2ccccc2)CC1)NC1CCCCC1`, the activation was 1.76%.
With `C=CCNC(=O)c1sc(SC)cc1-c1ccc(Cl)cc1`, the activation is 4.3%.
To `O=C(NN=Cc1ccco1)C(=O)Nc1ccc(Cl)c([N+](=O)[O-])c1` belongs 1.63%; to `COC(=O)C1=C(C(=O)OC)C2C=C(C(C)C)C1C(=O)C2(C)O` (stereo not drawn), 1.68%.
To `Cc1onc(-c2ccccc2)c1C(=O)N1CCN(S(=O)(=O)c2ccccc2C(F)(F)F)CC1` belongs 0.73%.
For `CC(C)c1ccc(NC(=O)Cn2ncc3ccccc32)cc1` the value was 1.09%.
As for `c1ccc(-c2csc(N3CCc4ccccc4C3)n2)cc1`, the activation is 73% (active).
With `O=C(NC1CCCC1)C(c1ccc(Cl)cc1)N(C(=O)c1csnn1)C1CC1` (stereo not drawn), the activation was 2.16%.
For `COc1ccc2c(c1)SC(C)CC2=O` (stereo not drawn) the value was 5.89%; for `O=C(NN=Cc1ccccc1O)NN=Cc1ccccc1O`, 43.2% (active).
Consider `OC(c1ccccc1)(c1ccccc1)C1CCN(CCCOc2ccc(-c3ccsc3)cc2)CC1`, for which the activation was 35.3%.
To `C/C(=N\NC(=O)CNC(=O)C(c1ccccc1)c1ccccc1)c1ccc(C)cc1` belongs -0.46%; to `O=C1[C@@H](c2ccccc2)[C@@H](c2ccccc2)N1c1ccccc1`, 3.32%.
To `C=CCNC(=O)/C=C/c1ccc(C(C)C)cc1` belongs -2.85%; to `O=C1CC(c2ccccc2)CC(O)=C1C=NCCN1CCOCC1` (stereo not drawn), 2.73%; to `O=C(COC(=O)c1cc(-c2cccs2)nn1-c1ccccc1)Nc1cc([N+](=O)[O-])ccc1Cl`, 7.58%.
For `COCCCn1c(Cc2csc(Nc3cccc(Cl)c3)n2)nnc1SCC(=O)OC1CCCCC1` the value was 52.8% (active); for `COC(=O)[C@]12C[C@H](CC(=O)NCc3cccc(C(F)(F)F)c3)C(=O)N(Cc3ccc4c(c3)OCO4)C1=C[C@H](COCc1ccccc1)O[C@@H]2C`, 1.6%.
`CCOc1ccc(Cl)cc1-c1cc(C(=O)NCc2cccs2)[nH]n1`: the activation was 0.34%.
To `CCOc1ccc(-n2c(SCC(=O)NC3CCS(=O)(=O)C3)nnc2-c2cccnc2)cc1` (stereo not drawn) belongs -0.1%.
To `O=C(C(=O)N1CCC(CNS(=O)(=O)Cc2ccccc2)CC1)c1cc2ccccc2o1` belongs 3.18%; to `CCS(=O)(=O)N1CCN(C(=O)c2cccs2)CC1`, 3.03%.
As for `O=C(NCCCN1CCOCC1)c1cn(-c2ccccc2)nc1-c1ccc(F)cc1`, the activation was 3.53%.
To `CC[C@H](NC(=O)[C@H](Cc1ccccc1)NC(=O)[C@H]1O[C@@H](n2cnc3c(=O)[nH]c(N)nc32)[C@H](O)[C@@H]1O)c1ccccc1` belongs 12.6%; to `CCOc1ccc(Cn2nnc(C(=O)Nc3ccc(OC)cc3OC)c2N)cc1`, 42.5% (active).
To `COC(=O)C1=C(C)N(Cc2cccc(C(F)(F)F)c2)C(=NCc2ccccc2)NC1c1ccccc1C(F)(F)F` (stereo not drawn) belongs 1.05%.
For `CCCCCCCCN1C(=O)[C@@H](CC(=O)NCCCC)C[C@@]2(C(=O)OC)C1=C[C@H](C(C)(C)C)O[C@@H]2C` the value was -1.86%; for `Cc1cc(C)c([N+](=O)[O-])cc1-c1ccc(/C=N/NC(=O)c2nonc2N)o1`, 41% (active); for `COC(=O)[C@H](CC(C)C)NS(=O)(=O)c1c(F)cccc1F`, 1.29%.
Consider `Cc1nc2c(C(=O)NCc3cccs3)cnn2c(C)c1Cc1ccc(F)cc1`, for which the activation was -1.18%.
To `Cn1cnc2c1c(=O)n(Cc1c(Cl)cccc1Cl)c(=O)n2C` belongs 1.55%; to `COc1ccc(NS(=O)(=O)c2ccc(NC(=S)NC(=O)CC(C)C)cc2)cc1`, 42.2% (active).
To `COc1ccc(C(=O)NC(=O)CSc2nnc(-c3ccco3)n2-c2ccccc2)cc1` belongs 1.34%.
To `COc1cccc(CNC(=O)c2nnn(CC(=O)Nc3cc(Cl)ccc3C)c2N)c1` belongs 2.23%.
Consider `CCCCCCCCN1C(=O)[C@@H](CC(=O)N2CCN(C(=O)OCC)CC2)C[C@@]2(C(=O)OC)C1=C[C@H](C1CCCC1)O[C@@H]2C`, for which the activation is -2.04%.
Turning to `Clc1ccccc1Nc1nc(NCc2cccs2)nc2ccsc12`, the activation is 7.75%.
Take `Cn1ccsc1=NC(=O)c1cc(S(=O)(=O)N2CCOCC2)ccc1Cl`: the activation is 4.63%.
For the compound `CCCc1cc(C(=O)Nc2ccc(C(=O)OC)cc2)cs1`, the activation is 42.9% (active).
To `CC1(Oc2ccccc2-c2ccno2)CCN(Cc2ccc(-c3ccccc3)o2)C1` (stereo not drawn) belongs 1.77%.
